{"source": "ChEMBL document CHEMBL3399929", "about": "(Bioorg Med Chem, 2015)", "key": {"[1]": {"test_system": "Mycobacterium tuberculosis", "test": "Bactericidal activity against non-replicating Mycobacterium tuberculosis H37Rv Wayne model under hypoxic/oxygen depleted conditions assessed as log reduction after 4 days by serial dilution assay", "assay_type": "functional", "in_short": "(§1)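 Wayne hypoxia model. A mid-log 7H9 culture was diluted to about 10^5 cfu/mL, and 10 mL was sealed in 20 mL headspace vials. Vials were stirred slowly at 37 °C for 20–22 days, until methylene blue indicator (1.5 µg/mL) decolorized. Drug was then injected through the septum, and vials were incubated 4 more days at 37 °C. Tests were run in duplicate, with CFU counted on 7H10 agar plates.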"}, "[2]": {"test_system": "Mycolicibacterium smegmatis", "test": "Inhibition of Mycobacterium smegmatis TMC 607 ATP synthase at 0.3 uM incubated for 10 mins prior to NADH addition measured after 1 hr by luminescence assay", "in_short": "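Inverted membrane vesicles from M. smegmatis were diluted to 100 µg protein/mL in 50 mM MOPS pH 7.5 with 10 mM MgCl2. Vesicles were preincubated with compound for 10 min at room temperature with stirring, then given 2.5 mM NADH for 1 min. The reaction was started with 1 mM ADP plus 10 mM potassium phosphate and run for 1 h. It was quenched with EDTA/TCA, and ATP was read by luciferase luminescence.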"}, "[3]": {"test_system": "Mycobacterium tuberculosis", "test": "Antimycobacterial activity against Mycobacterium tuberculosis H37Rv after 4 weeks by agar dilution assay", "assay_type": "functional", "in_short": "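Agar dilution method. DMSO stocks (5 mg/mL) were serially diluted in DMSO, and 0.1 mL of each was mixed into 1.9 mL Middlebrook 7H10 agar with OADC and set as slants. Each tube received about 10^5 bacilli from a 3-week Lowenstein–Jensen culture suspended in saline with 0.05% Tween-80. Tubes were incubated at 37 °C for 4 weeks. MIC was the lowest concentration with no visible growth.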"}, "[4]": {"test": "Inhibition of Mycobacterium smegmatis TMC 607 ATP synthase incubated for 10 mins prior to NADH addition measured after 1 hr by luminescence assay", "set-up": "species or system Mycolicibacterium smegmatis"}, "[5]": {"test_system": "Mycobacterium tuberculosis", "test": "Bactericidal activity against non-replicating Mycobacterium tuberculosis H37Rv Wayne model under hypoxic/oxygen depleted conditions assessed as log reduction at 5 ug/ml after 4 days by serial dilution assay", "assay_type": "functional", "in_short": "as §1"}, "[6]": {"test_system": "Mycobacterium tuberculosis H37Rv", "test": "Inhibition of Mycobacterium tuberculosis H37Rv ATP synthase assessed as reduction in total ATP content at 0.5 ug/ml after 18 hrs by bead-vortexing settling method", "in_short": "(§2)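 H37Rv was declumped by bead-vortexing and settling, adjusted to McFarland 1, then diluted 100-fold. Portions of 1 mL in tubes with 0.5 mm glass beads were exposed to compound for 18 h at 37 °C. Samples were heated 8–10 min, chilled on ice, and bead-beater lysed. Cleared lysate ATP was measured by luciferase assay.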"}, "Aspergillus fumigatus": {"test_system": "Aspergillus fumigatus", "test": "Antifungal activity against Aspergillus fumigatus at 50 ug/ml", "assay_type": "functional, organism-based"}, "[7]": {"test_system": "Mycobacterium tuberculosis", "test": "Bactericidal activity against non-replicating Mycobacterium tuberculosis H37Rv Wayne model under hypoxic/oxygen depleted conditions assessed as log reduction at 10 ug/ml after 4 days by serial dilution assay", "assay_type": "functional", "in_short": "as §1"}, "[8]": {"test": "Cytotoxicity against mouse bone marrow macrophages […]", "assay_type": "cell-based", "details": "macrophage"}, "[9]": {"test": "Inhibition of Swiss mouse liver ATP synthase after 1 hr", "in_short": "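Liver mitochondria came from an overnight-fasted adult Swiss mouse, isolated by differential centrifugation in sucrose/Tris-MOPS/EGTA buffer pH 7.4 and assayed the same day. Mitochondria (100 µg) were stirred at room temperature with 100 µM compound in Tris/HCl, sucrose, 5 mM MgCl2 and 100 µM diadenosine pentaphosphate, pH 7.4. The reaction was started with 1 mM ADP, 20 mM Pi and 50 mM succinate, stopped after 1 h with EDTA-TCA, and ATP was read by luciferase.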"}, "Candida parapsilosis": {"test_system": "Candida parapsilosis", "test": "Antifungal activity against Candida parapsilosis ATCC 22019 at 50 ug/ml", "assay_type": "functional, organism-based"}, "[10]": {"test_system": "Mycobacterium tuberculosis H37Rv", "test": "Inhibition of Mycobacterium tuberculosis H37Rv ATP synthase assessed as reduction in total ATP content at 50 ug/ml after 18 hrs by bead-vortexing settling method", "in_short": "as §2"}, "Pseudomonas aeruginosa": {"test_system": "Pseudomonas aeruginosa", "test": "Antibacterial activity against Pseudomonas aeruginosa ATCC BAA-427 at 50 ug/ml", "assay_type": "functional, organism-based"}, "Staphylococcus aureus": {"test_system": "Staphylococcus aureus", "test": "Antibacterial activity against Staphylococcus aureus ATCC 25923 at 50 ug/ml", "assay_type": "functional, organism-based"}, "Sporothrix schenckii": {"test_system": "Sporothrix schenckii", "test": "Antifungal activity against Sporothrix schenckii at 50 ug/ml", "assay_type": "functional, organism-based"}, "Escherichia coli": {"test_system": "Escherichia coli", "test": "Antibacterial activity against Escherichia coli ATCC 9637 at 50 ug/ml", "assay_type": "functional, organism-based"}, "[11]": {"test": "Cytotoxicity against African green monkey Vero cells after 72 hrs yb resazurin assay", "assay_type": "cell-based", "details": "chlorocebus sabaeus", "in_short": "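Vero cells were seeded overnight in RPMI with 10% heat-inactivated FBS at 37 °C, 5% CO2. Cells were exposed in triplicate to concentrations from 100 to 1.56 µg/mL for 72 h. Resazurin (0.1%) was then added for 4–5 h, and fluorescence was read at ex 530/em 590 nm. CC50 was derived from the fluorescence plot.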"}, "Klebsiella pneumoniae": {"test_system": "Klebsiella pneumoniae", "test": "Antibacterial activity against Klebsiella pneumoniae ATCC 27736 at 50 ug/ml", "assay_type": "functional, organism-based"}, "[12]": {"test_system": "Mycobacterium tuberculosis", "test": "Bactericidal activity against non-replicating Mycobacterium tuberculosis H37Rv Wayne model under hypoxic/oxygen depleted conditions assessed as log reduction at 100 ug/ml after 4 days by serial dilution assay", "assay_type": "functional", "in_short": "as §1"}, "[13]": {"test_system": "Trichophyton mentagrophytes", "test": "Antifungal activity against Trichophyton mentagrophytes at 50 ug/ml", "assay_type": "functional, organism-based"}, "[14]": {"test": "Selectivity ratio of IC50 for Mycobacterium smegmatis TMC 607 ATP synthase to IC50 for Swiss mouse liver ATP synthase"}, "Candida albicans": {"test_system": "Candida albicans", "test": "Antifungal activity against Candida albicans at 50 ug/ml", "assay_type": "functional, organism-based"}, "Cryptococcus neoformans": {"test_system": "Cryptococcus neoformans", "test": "Antifungal activity against Cryptococcus neoformans at 50 ug/ml", "assay_type": "functional, organism-based"}, "[15]": {"test_system": "Mycobacterium tuberculosis H37Rv", "test": "Inhibition of Mycobacterium tuberculosis H37Rv ATP synthase assessed as reduction in total ATP content at 12.5 ug/ml after 18 hrs by bead-vortexing settling method", "in_short": "as §2"}, "[16]": {"test": "Selectivity index, ratio of CC50 for African green monkey Vero cells to MIC100 for Mycobacterium tuberculosis H37Rv", "assay_type": "toxicity, cell-based", "details": "read-out: Selectivity Index", "in_short": "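Selectivity index is CC50 from the Vero resazurin assay divided by the agar-dilution MIC against H37Rv.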"}, "[17]": {"test_system": "Mycobacterium tuberculosis", "test": "Antimycobacterial activity against Mycobacterium tuberculosis H37Rv infected in mouse chronic TB model assessed as survival rate at 490 umol/kg administered via esophageal cannula 6 times a week for 4 weeks relative to untreated control", "assay_type": "functional", "details": "672 h", "in_short": "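Male Balb/C mice (8–10 weeks, 18–20 g), ten per group, were infected intravenously with 5 × 10^6 CFU H37Rv in 0.2 mL. Dosing by gavage began on day 1, six times weekly for 4 weeks, with the last dose on day 28. Survival was followed to day 30. Survivors were sacrificed on day 30, and lung and spleen homogenates were plated on 7H10/OADC at 37 °C for 4–6 weeks. Results were compared with an untreated infected group.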"}}, "note": "Calls of active or inactive are those of the source. The calls are words filed in the database; no cut-off is given here.", "data": [{"smiles": "NNC(=O)c1ccncc1", "note": "[ISONIAZID]", "values": [{"measurement": "MIC", "setting": "[1]; Mycobacterium tuberculosis, H37Rv, 96 h, read-out: MIC100", "value": "≤ 0.12", "unit": "µg/mL"}, {"measurement": "inhibition", "setting": "[2]", "value": 0, "unit": "%"}, {"measurement": "MIC", "setting": "[3]; Mycobacterium tuberculosis, H37Rv, 672 h, read-out: MIC100", "value": 0.1, "unit": "µg/mL"}, {"measurement": "IC50", "setting": "[4]", "value": "Not Active"}, {"measurement": "log10CFU/ml", "setting": "[5]", "value": 0.21}, {"measurement": "inhibition", "setting": "[6]", "value": 78.5, "unit": "%"}]}, {"smiles": "CCN(CC)Cc1cc(N(c2cc(C)nc3cc(Cl)ccc23)S(=O)(=O)c2ccc(Cl)cc2Cl)ccc1O", "values": [{"measurement": "Activity", "setting": "Aspergillus fumigatus", "value": "inactive"}, {"measurement": "MIC100", "setting": "[1]", "value": 3.12, "unit": "µg/mL"}, {"measurement": "log10CFU/ml", "setting": "[7]", "value": 0.79}, {"measurement": "Activity", "setting": "[8]", "value": "Non-toxic"}, {"measurement": "IC50", "setting": "[9]", "value": "> 100000", "unit": "nM"}, {"measurement": "Activity", "setting": "Candida parapsilosis", "value": "inactive"}, {"measurement": "inhibition", "setting": "[10]", "value": 26, "unit": "%"}, {"measurement": "MIC100", "setting": "[3]", "value": 3.12, "unit": "µg/mL"}, {"measurement": "Activity", "setting": "Pseudomonas aeruginosa", "value": "inactive"}, {"measurement": "Activity", "setting": "Staphylococcus aureus", "value": "inactive"}, {"measurement": "Activity", "setting": "Sporothrix schenckii", "value": "inactive"}, {"measurement": "Activity", "setting": "Escherichia coli", "value": "inactive"}, {"measurement": "IC50", "setting": "[4]; read-out: IC50", "value": 630, "unit": "nM"}, {"measurement": "CC50 at 72 h", "setting": "[11]", "value": "> 300", "unit": "µg/mL"}, {"measurement": "Activity", "setting": "Klebsiella pneumoniae", "value": "inactive"}, {"measurement": "log10CFU/ml", "setting": "[12]", "value": 1.64}, {"measurement": "Activity", "setting": "[13]", "value": "inactive"}, {"measurement": "Ratio IC50", "setting": "[14]", "value": "> 155"}, {"measurement": "Activity", "setting": "Candida albicans", "value": "inactive"}, {"measurement": "Activity", "setting": "Cryptococcus neoformans", "value": "inactive"}, {"measurement": "inhibition", "setting": "[15]", "value": 54, "unit": "%"}, {"measurement": "selectivity ratio", "setting": "[16]", "value": "> 48"}]}, {"smiles": "CC[C@@H](CO)NCCN[C@@H](CC)CO", "note": "[ETHAMBUTOL]", "values": [{"measurement": "survival at 490 µmol/kg", "setting": "[17]", "value": 90, "unit": "%"}]}]}
